Experimental data collected from several papers.
Lines come from different studies, so protocols differ.
Target: Serine/threonine-protein kinase WNK3 (WNK3, Homo sapiens, UniProt Q9BYP7)

SMILES | test | setting | remaining binding [%]
COc1ncc2cc3ccccc3nc2c1C#N | cell-free assay, competition with immobilised ligand | 5 µM | 96
O=S(=O)(NC1CCC(c2cc(F)ccc2F)(S(=O)(=O)c2ccc(Cl)cc2)CC1)C(F)(F)F (stereo not shown) | cell-free assay, competition with immobilised ligand | 1 µM | 100
O=C(NCCCN1CCOCC1)c1ccc(Nc2ncc(Cl)c(-c3ccc(Cl)s3)n2)cc1 | binding, competition with immobilised ligand | 1 µM | 100
CN(CCCC(F)(F)F)c1nccc(-c2cnn3ncccc23)n1 | binding | 1 µM | 100
CN([C@@H]1CCc2c(CC(=O)O)c3cc(S(C)(=O)=O)ccc3n2C1)S(=O)(=O)c1ccc(F)cc1 | cell-free assay, competition with immobilised ligand | 1 µM | 83
N[C@@H]1CCN(c2nccc(-c3cnn4ncccc34)n2)C1 | binding | 1 µM | 98
Cc1cnc(Nc2ccc(C(=O)N3CCC(N4CCCC4)CC3)cc2)nc1-c1cc2ccccc2s1 | binding, competition with immobilised ligand | 1 µM | 100
CO[C@@H](C)c1c(Nc2ccc([C@H](N(C)C(=O)C3CCS(=O)(=O)CC3)C(F)(F)F)cc2)cnc2cc(Cl)nn12 | cell-free assay, competition with immobilised ligand | 1 µM | 95
CN(C)c1nccc(-c2cnn3ncccc23)n1 | binding | 1 µM | 100
FC(F)(F)Oc1cccc(-c2cnc3ccc(-c4ccncc4)nn23)c1 | binding, competition with immobilised ligand | 5 µM | 77
C[C@@H](c1ccc(-n2cnc3c(N)ncnc32)cc1)N1CCc2nn(C)c(Cc3ccccc3)c2C1=O | binding, competition with immobilised ligand | 0.1 µM | 100
CC1CCCN1c1nccc(-c2cnn3ncccc23)n1 (stereo not shown) | binding | 1 µM | 100
Cc1c[nH]c2nccc(Oc3c(F)cc(Nc4cc(Cl)nc(N)n4)cc3F)c12 | cell-free assay, competition with immobilised ligand | 0.1 µM | 90
COc1cnc(Nc2cccc(S(N)(=O)=O)c2)nc1N1CCN(c2ccccc2)CC1 | binding, competition with immobilised ligand | 1 µM | 97
c1cnn2ncc(-c3ccnc(N4CCC45COC5)n3)c2c1 | binding | 1 µM | 68
O=C(c1ccc(Nc2ncc(Cl)c(-c3cc4ccccc4s3)n2)cc1)N1CCC(N2CCCC2)CC1 | binding, competition with immobilised ligand | 1 µM | 100
CNCc1ccccc1-c1csc([C@H](C)Nc2nc(C)nc3cc(OC)c(OC)cc23)c1 | cell-free assay, competition with immobilised ligand | 1 µM | 98
C=CC(=O)N1CCC(C(=O)NCC(=O)N2CCN(c3nc(-c4cnc(N)nc4C(F)F)nc(N4CCOCC4)n3)CC2)CC1 | binding, competition with immobilised ligand | 1 µM | 96
Cn1cc(Cl)c2c(Oc3c(F)cc(Nc4cc(Cl)nc(N)n4)cc3F)ccnc21 | cell-free assay, competition with immobilised ligand | 0.1 µM | 95
COc1ccnn2ncc(-c3ccnc(N(C)C)n3)c12 | binding | 1 µM | 92
COc1ccc2c(c1)O[C@@H](c1ccc(OC)c(OC)c1)C[C@H]2NC(=O)C1(c2ccc3c(c2)OC(F)(F)O3)CC1 | cell-free assay, competition with immobilised ligand | 1 µM | 100
O=C(NCC1CCOCC1)c1n[nH]cc1NC(=O)c1c(F)cccc1F | binding, competition with immobilised ligand | 1 µM | 95
